VIM-2 inh: blocks Pseudomonas aeruginosa VIM-2 metallo-beta-lactamase; actives 0.89% (n = 290,000); purified VIM-2, nitrocefin hydrolysis, epi-absorbance fluorescence; inhibition, % at 5.6 µM;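 active = inhibition above the mean of all tested compounds plus 3 SD, cutoff set per screening run, cut at about 7.5% in these data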;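 note: red hydrolysis product quenches plate fluorescence so inhibitors raise well fluorescence; 0% = enzyme with DMSO and 100% = DMSO without enzyme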
Jurkat NFkB inh: inhibitors of the PMA/ionomycin-induced NF-kB reporter in Jurkat cells; PMA/ionomycin-induced NF-kB luciferase reporter, luminescence; inhibition, % at 4 µM; actives 0.53% (n = 330,000); AID 435003; in the data active = inhibition above about 50%
aSyn UTR inh: 5' untranslated region of α-synuclein, MLPCN primary screen; alpha-synuclein 5'UTR reporter, inhibitor activity; inhibition, % (tested at 7.5 µM); actives 0.82% (n = 300,000); AID 1813; in the data active = inhibition above about 60%;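 note: H4 neuroglioblastoma cells stably carrying SNCA 5'UTR luciferase fusion; 0% = DMSO wells and 100% = positive control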
Mdm2 MdmX PPI: inhibitors of human Mdm2/MdmX interaction | O15151+Q00987 | SaOS-2 split-luciferase Mdm2/MdmX complementation, luminescence | inhibition, % at 8 µM | actives 3% (n = 330,000);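 active = inhibition of at least 50% at 8 µM in the primary screen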
Target sequence (O15151 whole entry, looked up): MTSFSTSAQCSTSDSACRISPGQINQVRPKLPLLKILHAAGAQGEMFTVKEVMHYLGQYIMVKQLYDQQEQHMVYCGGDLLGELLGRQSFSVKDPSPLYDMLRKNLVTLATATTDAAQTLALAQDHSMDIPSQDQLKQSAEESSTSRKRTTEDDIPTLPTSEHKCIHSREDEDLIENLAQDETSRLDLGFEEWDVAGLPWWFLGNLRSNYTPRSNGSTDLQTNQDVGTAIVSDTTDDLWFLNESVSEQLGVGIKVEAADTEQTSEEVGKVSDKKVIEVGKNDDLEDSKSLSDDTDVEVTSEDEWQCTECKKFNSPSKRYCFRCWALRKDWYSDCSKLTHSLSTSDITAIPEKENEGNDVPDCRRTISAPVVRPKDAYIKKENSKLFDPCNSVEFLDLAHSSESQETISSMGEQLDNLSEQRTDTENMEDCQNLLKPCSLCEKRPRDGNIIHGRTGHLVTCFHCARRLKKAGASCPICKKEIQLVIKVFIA
Target sequence (Q00987 whole entry, looked up): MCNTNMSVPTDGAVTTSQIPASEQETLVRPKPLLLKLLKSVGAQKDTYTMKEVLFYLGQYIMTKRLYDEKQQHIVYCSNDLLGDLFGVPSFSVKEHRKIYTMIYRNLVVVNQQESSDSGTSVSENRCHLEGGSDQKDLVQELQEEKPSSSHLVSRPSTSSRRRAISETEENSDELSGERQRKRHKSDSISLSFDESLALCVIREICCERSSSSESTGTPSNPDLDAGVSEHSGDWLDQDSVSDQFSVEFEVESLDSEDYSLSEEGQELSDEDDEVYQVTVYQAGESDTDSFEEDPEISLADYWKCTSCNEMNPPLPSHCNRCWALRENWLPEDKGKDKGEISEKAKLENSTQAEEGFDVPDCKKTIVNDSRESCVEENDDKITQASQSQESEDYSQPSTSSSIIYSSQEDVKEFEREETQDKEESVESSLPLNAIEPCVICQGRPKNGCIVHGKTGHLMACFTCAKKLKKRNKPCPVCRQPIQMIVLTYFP
697 NFkB inh: inhibitors of the PMA/ionomycin-induced NF-kB reporter in 697 B cells; 697 B-cell NF-kB luciferase reporter, 16 h; inhibition, % at 4 µM; actives 0.33% (n = 330,000); AID 435022; in the data active = inhibition above about 35%
IMP-1 inh: blocks Pseudomonas aeruginosa IMP-1 metallo-beta-lactamase; purified IMP-1, nitrocefin hydrolysis, epi-absorbance fluorescence; inhibition, % at 5.6 µM; actives 0.45% (n = 290,000); AID 1556;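 active = inhibition above the mean plus 3 SD of all compounds in the same screening run, cut at about 4.5% in these data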;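 note: 0% = IMP-1 with DMSO and 100% = DMSO wells lacking enzyme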
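System: Purified recombinant IMP-1 metallo-beta-lactamase enzyme | Measured by: Fluorescence quenching readout, ex 480/em 530 nm | Replication: Singlicate | Incubation: 15 min preincubation plus 25 min reaction at 25 °C | Evaluation: Percent inhibition from optical density relative to buffer-blank wells | Benchmarks: DMSO with and without IMP-1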
Mdm2 MdmX conf: confirmation of human Mdm2/MdmX interaction inhibitors; inhibition, % at 8 µM; shares compounds with Mdm2 MdmX PPI; Mdm2-MdmX binding, luminescent assay; actives 55% (n = 10,000); in the data active = inhibition above about 40%
FLuc counter: full-length luciferase inhibition in Mdm2/MdmX counter-screen | shares compounds with Mdm2 MdmX PPI | SaOS-2 full-length luciferase counterscreen, luminescence | inhibition, % at 8 µM | actives 77% (n = 6,200);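 active = mean inhibition at 8 µM reaching about 37%, which flags the compound as non-specific, limit read from the data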;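 note: p53-null SaOS-2 cells with luciferase driven by a doxycycline-inducible promoter; compound on cells about two nights before reading with doxycycline added after day one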
Numbers without * were called inactive; · = no result given. Only some compounds are listed: those with a hit (about 4.7% of all), similar ones and a draw of the others.

SMILES	VIM-2 inh	Jurkat NFkB inh	aSyn UTR inh	Mdm2 MdmX PPI	697 NFkB inh	IMP-1 inh	Mdm2 MdmX conf	FLuc counter
COc1cc(-c2c(-c3ccsc3)sc3ccccc23)cc(OC)c1OC	·	-12	·	23	19	·	·	·
O=C1c2cc(F)ccc2-n2c1nc1ccccc1c2=O	4	46	66*	63*	-46	-1	34	23
COC(=O)c1cc(=O)n(Cc2ccco2)c(=Nc2ccc(F)c(Cl)c2)s1	-1	3	-36	100*	13	-3	35	65*
COc1ccc(CNC(=O)CNC(C)c2ccc(F)cc2)cc1 (configuration not stated)	-3	1	8	16	2	-3	·	·
O=C(CS(=O)(=O)c1ccccc1Cl)N1CCOCC1	-1	2	26	-12	6	-3	·	·
Cn1cc(C=C2C(=O)OC3(CCCCC3)OC2=O)c2ccccc21	1	-15	2	22	13	-2	·	·
O=C(NCCc1ccccc1)c1ccc2c(c1)OCO2	-1	-4	91*	66*	-81	-3	57*	52*
C[C@@]12C(=O)Nc3ccc(Br)cc3C(=O)N1[C@H]1c3cc(Br)ccc3OC[C@@H]1[C@@H]2c1ccccc1	·	17	·	27	15	·	·	·
COc1cc(OC)c2c(-c3cccc(-c4ccc(O)cc4)c3)cc(=O)oc2c1	·	·	·	73*	-16	·	56*	43*
Cc1nc2c(C)cccc2cc1C(=O)N/N=C/c1ccc(N(C)C)cc1	-4	7	-4	50*	11	-4	49*	57*
COc1cccc(-c2nc(N3CC(C)CC(C)C3)c3ccccc3n2)c1O (configuration not stated)	-1	-13	6	61*	3	-2	14	·
C=CCNC(=O)c1ccc(N(Cc2ccc(Cl)cc2)S(C)(=O)=O)cc1	-2	-4	-4	19	0	-2	·	·
CCOc1ccc(S(=O)(=O)N2CCC(C(=O)NCCc3ccccc3)CC2)cc1	0	-1	18	25	12	-1	·	·
Cc1c(Cl)cccc1NC(=O)CCN1C(=O)NC(C)(C)C1=O	·	-16	·	12	14	·	·	·
O=C(N/N=C/c1cc(Cl)cc([N+](=O)[O-])c1O)c1cc(-c2ccccn2)nc2ccccc12	-3	8	-4	59*	2	-2	2	·
O=C(N/N=C/c1c(O)ccc2ccccc12)c1ccc[n+](CCO)c1	-4	-4	-4	0	-12	-5	·	·
CC(=O)c1ccc(S(=O)(=O)NCCC(=O)NC(C)c2ccncc2)cc1 (configuration not stated)	·	-7	·	3	3	·	·	·
O=C1NC(=S)N/C1=C/c1cc2c(cc1[N+](=O)[O-])OCO2	1	16	-16	55*	-7	1	29	·
CC(C)C(=O)NNC(=O)c1ccccn1	-2	-9	2	7	-11	-9	·	·
CCc1ccc2oc(C(=O)N3CCN(c4ccccc4OC)CC3)cc(=O)c2c1	1	23	-4	60*	-16	0	50*	40*
CCOc1ccc(C(=O)Nc2ccc(NC(=O)c3ccco3)c(Cl)c2)cc1Cl	-2	-7	-55	62*	5	0	49*	94*
Cn1c(=O)n(C)c2cc(NC(=O)c3cc4ccccc4o3)ccc21	-2	-37	-146	51*	8	-5	-10	·
O=C(Nc1cccc(S(=O)(=O)N2CCCCCC2)c1)C1CCN(C(=O)c2ccc(Cl)cc2)CC1	·	34	36	31	-4	·	·	·
CCCCn1c(=N)n(CC(O)c2ccccc2)c2ccccc21 (configuration not stated)	2	-2	0	-33	-16	0	·	·
C[C@H](CO)N1C[C@H](C)[C@@H](CN(C)C(=O)Nc2ccc(C(F)(F)F)cc2)Oc2c(NC(=O)Nc3ccc(C(F)(F)F)cc3)cccc2C1=O	·	9	·	84*	26	·	-6	·
SMILES	VIM-2 inh	Jurkat NFkB inh	aSyn UTR inh	Mdm2 MdmX PPI	697 NFkB inh	IMP-1 inh	Mdm2 MdmX conf	FLuc counter
CCOc1ccc2nc(SC3CC(=O)N(c4ccc(OC)cc4)C3=O)sc2c1 (configuration not stated)	-2	-31	-34	66*	-30	-2	-28	·
CCOC(=O)C1CCN(c2ccccc2CN2CCN(c3ccccc3OCC)CC2)CC1	-1	13	2	63*	3	-3	38	71*
O=C(CCNC(=O)c1ccco1)Nc1nc(-c2ccccc2)cs1	·	-85	·	-120	-105	·	·	·
O=C(NC1CCCCC1)c1n[nH]c2c1CCCCC2	·	0	·	71*	-112	·	69*	65*
CS(=O)(=O)N1CCN(c2ccc([N+](=O)[O-])c(SCc3ccco3)c2)CC1	-1	0	3	13	8	-1	·	·
COc1ccc(/C=N\NC(=O)c2cc(O)c(O)c(O)c2)cc1CN1CCN(c2ccc(F)cc2)CC1	-5	·	14	·	·	-3	·	·
Cc1sc2ncnc(SC(C)C(=O)N3c4ccccc4Sc4ccccc43)c2c1C (configuration not stated)	-2	3	46	55*	-14	-3	25	·
CC(NC(=O)CN(c1cccc(C(F)(F)F)c1)S(=O)(=O)c1ccc(Cl)c([N+](=O)[O-])c1)c1ccccc1 (configuration not stated)	-4	0	3	82*	7	-1	55*	35
CCCN(CCC)c1ccc(/C=C/c2ccc3cc(OCC)ccc3n2)cc1	-1	·	-112	·	·	-1	·	·
Cc1ccc(C)c(NC(=O)CSc2nnc(CNC(=O)c3cccs3)o2)c1	-2	12	8	6	7	-2	·	·
CC(=O)Nc1cccc(C(=O)N2CCC(n3nccc3NC(=O)CC(C)C)CC2)c1	-1	-19	10	22	14	0	·	·
O=C(OCc1ccc(Br)cc1)c1cnc(Cl)c(Cl)c1	-3	13	19	69*	33	-2	48*	96*
COc1ccc(C(CCNCc2ccc(OC(C)C)cc2)c2ccccc2OC)cc1 (configuration not stated)	-2	-5	14	87*	-1	0	31	82*
COc1cccc(C(=O)NNC(=O)c2ccc3ccccc3c2O)c1	·	-1	1	8	6	·	·	·
C#CCOCCOCCOCCNc1nc(N2CCN(C(=O)CCCCCCCCCCNC(=O)[C@H](CCCCN)n3cc(C)nn3)CC2)nc(N2CCN(C(=O)CCCCCCCCCCNC(=O)[C@@H]([C@H](C)O)n3cc(C)nn3)CC2)n1	·	10	·	78*	-4	·	4	·
Cc1cccc(NC(c2ccc(C)s2)c2ccc3ccc(C)nc3c2O)n1 (configuration not stated)	1	15	-35	98*	-36	-1	61*	24
O=C1c2ccccc2S(=O)(=O)N1Cc1nc2ccccc2s1	-4	22	112*	90*	23	-3	87*	33

Screening results from PubChem.
